The nature of data set [1]: Plasma concentration in Wistar rat at 1 mg/kg administered as single dose through oral gavage after 24 hrs by LC-MS/MS analysis. It counts as ADME, organism-based. Summed up:
(§1)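 Single oral gavage dose to male Wistar rats in DMSO/7.5% succinylated gelatine (final 5% DMSO). Blood was drawn into EDTA at the lymphocyte-count timepoints. Plasma was prepared at 3000 g for 10 min at 4 °C and analysed by LC-MS/MS after protein precipitation.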

Data set [2] deals with Rattus norvegicus. As to the kind of experiment: Reduction in circulating lymphocyte count in po dosed Wistar rat administered through gavage after 3 to 96 hrs. It counts as functional, organism-based. The method, boiled down:
(§2)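 Male Wistar rats (RccHan:WIST; n = 6) were given a single oral gavage dose of compound in DMSO plus 7.5% succinylated gelatine (final 5% DMSO). Blood lymphocytes were counted just before dosing and at later timepoints. Percent change was calculated per animal relative to the pre-dose value and compared with a vehicle-treated group, reported as the mean. A ±15% change was treated as baseline, and a reduction of about 60% or more as maximal.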

Data set [3] is described as follows: Total brain concentration in Wistar rat at 10 mg/kg administered as single dose through oral gavage after 2 hrs by LC-MS/MS analysis. Type of data set: ADME, organism-based. Particulars: read-out: Drug uptake. Summed up: (§3)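 Male Wistar rats (n = 2 per timepoint) were dosed orally at 10 mg/kg. At 2, 6 and 24 h they were anaesthetised with 5% isoflurane and sacrificed, and blood was taken for plasma. The brain was perfused via the carotid with 10 mL 0.9% NaCl, removed, and homogenised in an equal volume of ice-cold 0.1 M Na-phosphate pH 7.4. Samples were assayed by LC-MS/MS against blank-brain calibration. Brain/plasma ratio was calculated from these values, reported as the mean of 2.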

Data set [4] in a line: Total brain concentration in Wistar rat at 10 mg/kg administered as single dose through oral gavage after 6 hrs by LC-MS/MS analysis. Type of data set: ADME, organism-based. The note with it: read-out: Drug uptake. Summed up: as §3
Data set [5] in a line: Total plasma concentration in Wistar rat at 10 mg/kg administered as single dose through oral gavage after 6 hrs by LC-MS/MS analysis. It counts as ADME, organism-based. Summed up:
as §3

The nature of data set [6]: Ratio of total drug level in brain to plasma in Wistar rat at 10 mg/kg administered as single dose through oral gavage after 6 hrs. Type of data set: ADME, organism-based. The note with it: read-out: BPR. Summed up: as §3
In a further data set the test system is Plasma. As to the kind of experiment: Plasma concentration in Wistar rat at 3 mg/kg administered as single dose through oral gavage after 72 hrs by LC-MS/MS analysis. Type of data set: ADME, organism-based. Particulars: in vivo, BLD = below limit of detection. The method, boiled down:
as §1

The target in data set [7] is Sphingosine 1-phosphate receptor 1 (Homo sapiens, UniProt P21453). Put plainly: Agonist activity at human recombinant S1PR1 expressed in CHO cell membranes assessed as [35S]GTPgammaS binding preincubated for 30 mins followed by [35S]GTPgammaS addition measured after 1 hr by topcount analysis.
For data set [8], the system named is Rattus norvegicus. Put plainly: Change in circulating lymphocyte count in Wistar rat at 10 mg/kg administered as single dose through oral gavage after 24 hrs relative to control. Type of data set: functional. Summed up: as §2
The subject of data set [9] is Rattus norvegicus. Put plainly: Change in circulating lymphocyte count in Wistar rat at 10 mg/kg administered as single dose through oral gavage after 3 hrs relative to control. Type of data set: functional. The method, boiled down:
as §2

Data set [10] can be described thus: Apparent intrinsic clearance in Wistar rat liver microsomes at 1 uM after 2.5 to 15 mins by LC-MS/MS analysis in presence of NADPH. Type of data set: ADME. Particulars: read-out: CLH(app). The method, boiled down:
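Compound at 1 uM starting concentration was depleted by 0.5 mg/mL rat liver microsomes in 100 mM sodium phosphate pH 7.4 at 37 °C, with shaking under air. Reactions were started with an NADPH-regenerating system. Samples were taken at 0, 2.5, 5, 10 and 15 min, quenched in ice-cold methanol and analysed by LC-MS/MS. CLint,app came from first-order decay fitting.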

A short description of data set [11]: Fraction unbound in Wistar rat liver microsomes incubated for 6 hrs by LC-MS/MS based equilibrium dialysis method. Type of data set: ADME. Summed up: (§4)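 Rapid equilibrium dialysis was run on a shaker for 6 h at 37 °C. The donor side held rat plasma (pH 7.2–7.6) or 1 mg/mL rat liver microsomes in phosphate buffer pH 7.4. The receiver side held phosphate buffer pH 7.4. Both sides were measured by LC-MS/MS to give free fraction and recovery.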

The nature of data set [12]: Fraction unbound in Wistar rat plasma incubated for 6 hrs by LC-MS/MS based equilibrium dialysis method. It counts as ADME, cell-free. The method, boiled down:
as §4

The nature of data set [13]: Plasma concentration in Wistar rat at 10 mg/kg administered as single dose through oral gavage after 3 hrs by LC-MS/MS analysis. Type of data set: ADME, organism-based. Summed up: as §1
Data set [14] in a line: Plasma concentration in Wistar rat at 10 mg/kg administered as single dose through oral gavage after 6 hrs by LC-MS/MS analysis. It counts as ADME, organism-based. The method, boiled down: as §1
Data set [15] can be described thus: Plasma concentration in Wistar rat at 10 mg/kg administered as single dose through oral gavage after 96 hrs by LC-MS/MS analysis. It counts as ADME, organism-based. Summed up:
as §1

Data set [16] concerns the target T1, Sphingosine 1-phosphate receptor 4 (Homo sapiens, UniProt O95977).
T1 sequence (O95977 whole entry): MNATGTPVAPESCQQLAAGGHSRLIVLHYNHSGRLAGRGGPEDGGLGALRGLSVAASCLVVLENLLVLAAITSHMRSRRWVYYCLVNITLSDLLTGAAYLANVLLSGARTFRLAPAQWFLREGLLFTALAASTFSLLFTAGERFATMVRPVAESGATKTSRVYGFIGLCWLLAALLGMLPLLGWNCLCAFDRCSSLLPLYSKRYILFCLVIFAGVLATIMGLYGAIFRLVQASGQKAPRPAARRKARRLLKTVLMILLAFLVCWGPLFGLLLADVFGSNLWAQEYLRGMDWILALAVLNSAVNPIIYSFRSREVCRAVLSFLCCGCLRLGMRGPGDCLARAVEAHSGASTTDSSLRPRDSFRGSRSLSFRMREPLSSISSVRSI
Put plainly: Agonist activity at S1PR4 (unknown origin).

The subject of data set [17] is Rattus norvegicus. As to the kind of experiment: Change in circulating lymphocyte count in Wistar rat at 1 mg/kg administered as single dose through oral gavage after 6 hrs relative to control. It counts as functional. The method, boiled down: as §2
For data set [18], the system named is Rattus norvegicus. As to the kind of experiment: Change in circulating lymphocyte count in Wistar rat at 3 mg/kg administered as single dose through oral gavage after 6 hrs relative to control. Type of data set: functional. Summed up: as §2
Data set [19] concerns Rattus norvegicus. Put plainly: Change in circulating lymphocyte count in Wistar rat at 3 mg/kg administered as single dose through oral gavage after 24 hrs relative to control. Type of data set: functional. Summed up:
as §2

Data set [20] in a line: Plasma concentration in Wistar rat at 1 mg/kg administered as single dose through oral gavage after 6 hrs by LC-MS/MS analysis. It counts as ADME, organism-based. Summed up:
as §1

The EC50 is the concentration giving half of the maximal effect. As usually defined, the fraction unbound is free concentration divided by total concentration. A high value points to much free substance.

Structures are written as SMILES.

Sequence of Sphingosine 1-phosphate receptor 1 (P21453 whole entry): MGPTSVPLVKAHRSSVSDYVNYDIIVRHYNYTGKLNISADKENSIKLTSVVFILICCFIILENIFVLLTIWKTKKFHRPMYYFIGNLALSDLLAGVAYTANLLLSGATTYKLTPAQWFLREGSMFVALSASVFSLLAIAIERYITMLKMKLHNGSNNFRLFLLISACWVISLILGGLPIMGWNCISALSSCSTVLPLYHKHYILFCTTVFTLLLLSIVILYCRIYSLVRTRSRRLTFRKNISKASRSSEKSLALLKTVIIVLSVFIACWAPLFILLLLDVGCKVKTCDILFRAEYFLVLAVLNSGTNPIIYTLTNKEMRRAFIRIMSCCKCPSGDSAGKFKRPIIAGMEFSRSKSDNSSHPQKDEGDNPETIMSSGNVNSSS

In the case of `CCc1cc(-c2noc(-c3cc(C)c(CN(C)CC(C)C)s3)n2)cc(C)c1OC[C@@H](O)CNC(=O)CO`, in data set [1], the concentration at 24 h is 5.2 ng/mL. Moreover, the Activity entry was “Dose-dependent effect” with Rattus norvegicus [2]; -70% in the data set on Rattus norvegicus [8]; -69% in the data set on Rattus norvegicus [9]; -46% with Rattus norvegicus [17]; -70% in the data set with Rattus norvegicus [18]; -25% in the data set on Rattus norvegicus [19]. For the same compound, the concentration at 2 h in data set [3] came out at 522 ng/g. Further, the concentration at 6 h was determined as 1030 ng/g in data set [4], 622 ng/mL in data set [5], 540 ng/mL in [14] and 49 ng/mL in data set [20]. Further, the Kp at 6 h in data set [6] worked out at 1.69. The Cp result in the data set with Plasma is “BLD”. Moreover, the EC50 was 0.5 nM in data set [7] and > 1000 nM in data set [16]. Moreover, the microsomal CLint at 1 µM in data set [10] amounted to 28 µL/min/mg. Moreover, the figures for the fraction unbound at 6 h in data set [11] and in data set [12] were 0.002 and < 0.001, respectively. The compound further gave a concentration at 3 h in [13] of 722 ng/mL. The same compound yielded a concentration at 96 h in data set [15] of 0.5 ng/mL.

For the origin of these results see ChEMBL document CHEMBL3797028, “Novel S1P1 receptor agonists - Part 4: Alkylaminomethyl substituted aryl head groups” (Eur J Med Chem, 2016).
